# Source: PubChem BioAssay (several laboratories)
# KLK7 zymogen act = proKLK7 zymogen activators, primary screen, biochemical, fluorescence intensity. Kallikrein-7 (Homo sapiens), P49862. purified proKLK7, EDANS-DABCYL substrate fluorescence; 100% is mature enzyme control, 0% vehicle. activation, % at 7 µM. hit rate 0.9% among 370,000;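 active = activation above the mean of all tested compounds plus 3 SD, computed per campaign excluding outliers beyond control limits, cut at about 13% in these data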
# Target sequence (P49862 whole entry, looked up): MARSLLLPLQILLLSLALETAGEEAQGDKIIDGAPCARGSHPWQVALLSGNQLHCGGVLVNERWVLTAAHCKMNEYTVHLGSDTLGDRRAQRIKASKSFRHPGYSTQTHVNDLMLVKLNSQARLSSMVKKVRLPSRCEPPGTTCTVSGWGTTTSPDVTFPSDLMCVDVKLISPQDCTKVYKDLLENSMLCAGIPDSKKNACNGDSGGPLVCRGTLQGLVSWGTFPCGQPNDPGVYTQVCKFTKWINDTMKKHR
# NR2E3 ag-1 = inhibitors of NR2E3-RetCOR corepressor binding, primary screen, NR2E3 agonist project, biochemical, TR-FRET, GST-NR2E3, biotin-RetCOR; Photoreceptor-specific nuclear receptor (Homo sapiens), Q9Y5X4; 1536-well; inhibition of corepressor binding, % at 4.78 µM; hit rate 0.12% among 320,000;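 active = percent inhibition above the cutoff of mean plus 3 SD of all tested compounds, set per screening campaign, cut at about 20% in these data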;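 note: 0% = DMSO wells and 100% = biotin wells as full block of FRET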
#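 Format: 1536-well format; test system: GST-NR2E3 and biotin-RetCOR proteins; read-out basis: percent inhibition of TR-FRET ratio; timing: 5 h incubation at 4 °C; detection: time-resolved FRET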
# NR2E3 ag-2 = NR2E3 agonists in two-hybrid cells, primary screen, cell-based, luminescence, CHO-S, Gal4-NCOR/VP16-NR2E3; Photoreceptor-specific nuclear receptor (Homo sapiens), Q9Y5X4; luciferase; inhibition of corepressor binding, % at 3.98 µM; hit rate 0.35% among 360,000; AID 602229, 2012;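 active = inhibition above the mean of all tested compounds plus 3 SD, cut at about 70% in these data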;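 note: 0% = DMSO with NR2E3 transfected cells and 100% = cells lacking NR2E3 construct; higher means lower luciferase signal from less NR2E3 corepressor binding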
# ADAM17 inh = ADAM17 inhibitors, primary screen, biochemical, QFRET; Disintegrin and metalloproteinase domain-containing protein 17 (Homo sapiens), P78536; recombinant ADAM17, EDANS/DABCYL FRET peptide cleavage; inhibition, % at 6.95 µM; hit rate 0.83% among 370,000; AID 720648, 2013;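 active = inhibition above the mean of compounds lying between control limits plus 3 SD, set per campaign, cut at about 8.5% in these data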;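 note: 0% = DMSO-only wells as the low control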
# ADAM10 inh = human ADAM10 inhibitors, primary screen, biochemical, QFRET, HTS; hit rate 0.62% among 370,000; Disintegrin and metalloproteinase domain-containing protein 10 (Homo sapiens), O14672; AID 720582, 2013; inhibition, % at 7 µM; recombinant ADAM10, EDANS/DABCYL FRET peptide cleavage, 3 h;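 active = inhibition above a per-campaign cutoff equal to the mean of compounds falling between control-based bounds plus 3 SD, cut at about 20% in these data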;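 note: 0% = DMSO wells while the 100% control is not disclosed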
# JMJD2C inh = inhibitors of GASC-1 histone demethylase, primary screen, biochemical, fluorescence, DELFIA europium; hit rate 0.069% among 330,000; AID 2099, 2009; inhibition, % at 2.35 µM; GST-JMJD2C(1-420) H3K9me3 demethylation; Lysine-specific demethylase 4C (Homo sapiens), Q9H3R0;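 active = more than half of a compound's replicate wells show inhibition beyond 50%, single wells judged on their own value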;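 note: signal counts dimethyl H3K9 product captured on neutravidin plate; 0% = median of DMSO wells and 100% = 0.3 times that DMSO median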
# NR2E3 ag confirm = NR2E3 agonist confirmation in cells, cell-based, luminescence, CHO-S two-hybrid | shares compounds with NR2E3 ag-2 | CHO-S mammalian two-hybrid NR2E3-NCOR, luciferase luminescence | inhibition, % at 3.98 µM | hit rate 51% among 2,300 | AID 624378, 2012;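 active = average inhibition above a cutoff equal to the mean inhibition of all tested compounds plus one SD, cut at about 70% in these data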;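 note: 0% = DMSO in NR2E3 cells and 100% = DMSO in cells lacking NR2E3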
# GAL4-VP16 luc = GAL4-VP16 reporter modulators, confirmation, counter-screen for NR2E3 agonist project, cell-based, luminescence, CHO-S, high throughput. CHO-S GAL4-VP16 luciferase reporter. shares compounds with NR2E3 ag-2. AID 624379, 2012. hit rate 29% among 2,300. inhibition, % at 3.98 µM;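 active = mean inhibition above a cutoff equal to the average over all tested compounds plus one standard deviation, cut at about 70% in these data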;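 note: luciferase from a UAS reporter driven by GAL4-VP16 transactivation; 0% = DMSO with VP16-transfected cells and 100% = DMSO with cells lacking VP16; higher means less reporter light so more repression of VP16 activity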
# The depositor's hits bear a star; . = not tested or not shown. An excerpt weighted towards active compounds, which were near 2.5% of everything screened.
SMILES,KLK7 zymogen act,NR2E3 ag-1,NR2E3 ag-2,ADAM17 inh,ADAM10 inh,JMJD2C inh,NR2E3 ag confirm,GAL4-VP16 luc
COc1ccc(NC(=O)/C(Cl)=C(/Cl)S(=O)Cc2ccccc2)cn1 (stereo unspecified),-0.9,1.6,90.0*,-1.5,-7.7,1.1,95.1*,41.5
CC(=NNC(=S)Nc1cccc(Cl)c1)c1ccccn1,-0.1,.,95.4*,4.2,-5.9,.,-64.6,-14.8
O=C(Nc1ccccc1)Nc1ncc(C(F)(F)F)cc1Cl,-0.5,.,-26.4,-1.6,1.3,.,.,.
C/C(=C\C=C(C#N)C#N)c1cc(C#N)c(N)o1,0.9,.,-10.2,-19.4,-65.1,8.3,.,.
O=c1[nH]c2cc([N+](=O)[O-])ccc2c2ccc([N+](=O)[O-])cc12,-0.6,.,-1.8,-0.3,-5.1,.,.,.
O=C1N/C(=C\c2ccc(O)cc2)C(O)=C1C=NCc1ccccc1,1.4,-4.6,63.2,1.6,6.0,15.3,72.8*,36.6
Cc1nnsc1C(=O)NC1CCCc2c1cnn2-c1ccc(F)cc1F (stereo unspecified),-0.8,1.2,95.8*,-4.2,-6.6,18.2,71.2*,64.0
CCSC(=O)N=Nc1ccc(O)cc1,-1.4,.,-34.2,-5.0,-28.9,.,.,.
CC(C)CN(C(=O)Cn1nnc(-c2ccc(F)cc2)n1)C1CCS(=O)(=O)C1 (stereo unspecified),-0.3,4.4,2.9,-2.9,-7.3,18.5,.,.
Cc1nc2ccc(S(=O)(=O)Nc3cccc(-c4nc5cccnc5s4)c3C)cc2s1,0.5,1.9,97.5*,3.8,-10.1,20.6,95.0*,86.3*
C[C@H]1COc2cc(Br)ccc2S(=O)(=O)N1Cc1cn(Cc2ccc(Cl)cc2)nn1,1.2,.,.,-0.4,7.0,.,.,.
CSC1=NCCN1C(=O)c1c(-c2c(F)cccc2Cl)noc1C,-0.1,0.5,-6.9,-6.1,-9.8,11.4,.,.
COC(=O)c1ccc(COc2ccc3ccc(=O)oc3c2)o1,-0.7,.,-9.3,-36.7,-129.3,-4.3,.,.
Cc1cccc(C(=O)OCCN2CCOCC2)c1,0.3,1.7,-29.7,-2.1,4.9,0.6,.,.
C(=C\c1ccccc1)/CNn1cnnc1,-0.2,1.6,-4.0,-1.1,0.3,8.0,.,.
O=C1c2cc3c(cc2CCC1c1ccc2c(c1)OCO2)OCO3 (stereo unspecified),0.2,.,-90.1,1.1,-17.4,.,.,.
CC(=O)N[C@@H](Cc1c[nH]c2ccccc12)C(=O)NCc1ccccc1,-0.2,3.4,-2.2,-0.4,-2.6,3.3,.,.
CC1N(C(=O)N2CCOCC2)CCN1S(=O)(=O)c1cccc(C(F)(F)F)c1 (stereo unspecified),-0.5,2.2,-8.7,-0.7,-8.0,-8.5,.,.
COC(=O)c1c(C)oc2ccc(N(C(=O)c3ccncc3)S(=O)(=O)c3ccc4ccccc4c3)cc12,0.0,-4.7,89.0*,8.5,17.1,-26.1,97.1*,87.2*
Cn1c(CSCc2ccccc2)n[nH]c1=S,-0.3,0.1,-4.3,2.0,-0.1,-0.5,.,.
Cc1cc(C)cc(OC[C@@H](O)CN2CCC(C(O)(c3ccccc3)c3ccccc3)CC2)c1,0.0,.,.,4.1,5.5,.,.,.
COc1cnc(-c2ccccn2)nc1Oc1ccccc1,0.3,2.2,59.4,-4.4,-5.8,-14.3,21.9,-19.8
CC(=O)Nc1ccc(S(=O)(=O)NCCSCc2c(Cl)cccc2Cl)cc1,0.7,1.1,61.7,-1.8,-1.1,-0.6,71.2*,57.6
